Three compounds from ChEMBL document CHEMBL1132324, “Structure-activity relationships in 1,4-benzodioxan-related compounds. 6. Role of the dioxane unit on selectivity for alpha(1)-adrenoreceptor subtypes” (J Med Chem, 1999) can be followed below.

Test [1] concerns the target T1, Alpha-1D adrenergic receptor (Rattus norvegicus) (UniProt P23944).
T1 sequence (whole entry): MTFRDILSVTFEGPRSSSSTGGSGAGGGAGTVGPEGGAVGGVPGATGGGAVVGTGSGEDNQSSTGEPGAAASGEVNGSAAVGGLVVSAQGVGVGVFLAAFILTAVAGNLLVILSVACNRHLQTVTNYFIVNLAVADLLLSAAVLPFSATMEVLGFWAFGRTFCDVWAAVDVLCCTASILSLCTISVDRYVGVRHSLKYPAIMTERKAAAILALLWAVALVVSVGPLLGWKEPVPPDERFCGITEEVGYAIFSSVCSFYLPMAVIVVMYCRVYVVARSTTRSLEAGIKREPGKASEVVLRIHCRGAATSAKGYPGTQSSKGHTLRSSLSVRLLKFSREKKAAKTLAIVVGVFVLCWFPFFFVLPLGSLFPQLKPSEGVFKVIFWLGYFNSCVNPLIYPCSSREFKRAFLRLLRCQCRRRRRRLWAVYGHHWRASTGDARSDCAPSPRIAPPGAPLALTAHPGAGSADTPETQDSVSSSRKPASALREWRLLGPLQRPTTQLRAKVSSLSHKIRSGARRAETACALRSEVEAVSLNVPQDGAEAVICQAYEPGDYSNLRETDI
Briefly: Antagonist affinity was expressed as apparent pKb at alpha-1D adrenergic receptor on isolated rat thoracic aorta (Alpha-1D adrenergic receptor). In kind it is functional, tissue-based. Put shortly:
(§1)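 Helicoidal strips of rat thoracic aorta at 1 g tension, with 0.1 μM cocaine and 1 μM propranolol. After ≥1 h equilibration, cumulative (–)-noradrenaline curves at 30-min intervals; the third served as control. Antagonist equilibrated 30 min before the fourth curve. Apparent pKb from log(DR−1) − log[B], 2–3 antagonist concentrations, each tested four times.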

In test [2] the target is T2, Adrenergic receptor alpha-2 (Rattus norvegicus) (UniProt P22086+P19328+P22909). Briefly: The binding affinity was evaluated on alpha-2 adrenergic receptor expressed in rat cortex by using [3H]rauwolscine as radioligand. Put shortly:
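Male Sprague-Dawley rat cerebral cortex membranes, washed in Tris-HCl pH 7.4 and held in buffer with 10 μM pargiline and 0.1% ascorbic acid. Incubated 30 min at 25 °C with 0.5-1.5 nM [3H]rauwolscine; nonspecific binding with 10 μM phentolamine. Filtration, scintillation counting. Ki from Cheng-Prusoff; 2-3 experiments in triplicate.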

Test [3] has as its target 5-hydroxytryptamine receptor 2A (Rattus norvegicus) (UniProt P14842). Briefly: The binding affinity was evaluated on 5-hydroxytryptamine 2A receptor expressed in rat cortex by using [3H]ketanserin as radioligand. In a few lines:
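Rat cerebral cortex membranes in Tris-HCl pH 7.4 with 10 μM pargyline and 0.1% ascorbic acid. Incubated 20 min at 37 °C with 0.7–1.3 nM [3H]ketanserin. Nonspecific binding with 2 μM ketanserin. Filtration and scintillation counting. Ki by Cheng-Prusoff. 2–3 experiments in triplicate.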

Test [4] deals with Alpha-1B adrenergic receptor (Cavia porcellus). Briefly: Antagonist affinity was expressed as apparent pKb at alpha-1B adrenergic receptor on isolated Guinea pig spleen (Alpha-1B adrenergic receptor).
The target of test [5] is T3, Alpha-1B adrenergic receptor (Homo sapiens) (UniProt P35368).
T3 sequence (whole entry): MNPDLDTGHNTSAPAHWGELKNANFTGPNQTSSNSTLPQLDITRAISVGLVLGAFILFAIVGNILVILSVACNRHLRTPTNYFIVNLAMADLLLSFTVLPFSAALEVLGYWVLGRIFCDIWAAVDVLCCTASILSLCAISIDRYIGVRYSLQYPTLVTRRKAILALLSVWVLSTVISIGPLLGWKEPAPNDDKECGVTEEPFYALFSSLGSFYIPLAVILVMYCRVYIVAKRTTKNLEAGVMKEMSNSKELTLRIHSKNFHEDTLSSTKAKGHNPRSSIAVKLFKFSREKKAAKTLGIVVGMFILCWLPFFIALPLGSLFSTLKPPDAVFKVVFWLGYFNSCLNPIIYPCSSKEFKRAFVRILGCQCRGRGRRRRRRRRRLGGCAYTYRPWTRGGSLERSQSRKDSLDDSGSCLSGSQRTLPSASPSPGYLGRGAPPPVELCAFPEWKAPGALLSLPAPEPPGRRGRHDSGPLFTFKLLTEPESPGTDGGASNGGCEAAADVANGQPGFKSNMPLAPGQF
The experiment in a line: The binding affinity was evaluated on cloned human alpha-1B adrenergic receptor expressed in chinese hamster ovary(CHO) cells by using [3H]prazosin as radioligand. It counts as cell-based. Put shortly: (§2)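 Membranes (30 μg protein) from CHO cells stably expressing each human α1 subtype, in 50 mM Tris-HCl pH 7.4. Incubated with 0.1–0.4 nM [3H]prazosin for 30 min at 25 °C, competitor 1 pM–10 μM. Nonspecific binding with 10 μM phentolamine. Ki by Cheng-Prusoff. 2–3 experiments in triplicate.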

The target in test [6] is T3, Alpha-1B adrenergic receptor (Homo sapiens). Briefly: The binding affinity was evaluated on cloned human Alpha-1B adrenergic receptor expressed in chinese hamster ovary(CHO) cells by using [3H]prazosin as radioligand. In kind it is cell-based. In a few lines: as §2
Test [7] concerns the target T4, Alpha-1A adrenergic receptor (Homo sapiens) (UniProt P35348).
T4 sequence (whole entry): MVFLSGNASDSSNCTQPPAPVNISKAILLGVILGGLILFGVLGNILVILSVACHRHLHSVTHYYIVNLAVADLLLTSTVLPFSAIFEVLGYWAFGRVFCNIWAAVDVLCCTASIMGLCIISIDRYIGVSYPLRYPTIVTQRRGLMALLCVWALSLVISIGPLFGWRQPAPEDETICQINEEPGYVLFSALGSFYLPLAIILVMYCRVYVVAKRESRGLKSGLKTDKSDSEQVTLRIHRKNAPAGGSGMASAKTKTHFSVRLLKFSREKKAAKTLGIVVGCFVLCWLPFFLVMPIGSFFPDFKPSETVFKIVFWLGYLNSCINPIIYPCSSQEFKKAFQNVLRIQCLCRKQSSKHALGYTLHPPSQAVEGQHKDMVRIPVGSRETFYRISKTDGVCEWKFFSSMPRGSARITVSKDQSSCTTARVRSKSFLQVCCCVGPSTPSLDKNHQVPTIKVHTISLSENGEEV
The experiment in a line: The binding affinity was evaluated on cloned human Alpha-1A adrenergic receptor expressed in chinese hamster ovary(CHO) cells by using [3H]prazosin as radioligand. In kind it is cell-based. In a few lines: as §2

The target in test [8] is T2, Adrenergic receptor alpha-2 (Rattus norvegicus). Briefly: The binding affinity was evaluated on Alpha-2 adrenergic receptor expressed in rat cortex by using [3H]rauwolscine as radioligand. In a few lines: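 Male Sprague-Dawley rat cerebral cortex membranes, washed in Tris-HCl pH 7.4 and resuspended with 10 μM pargyline and 0.1% ascorbic acid. Incubated 30 min at 25 °C with 0.5–1.5 nM [3H]rauwolscine. Nonspecific binding with 10 μM phentolamine. Filtration on PEI-treated filters. Ki by Cheng-Prusoff. 2–3 experiments in triplicate.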

The target in test [9] is T1, Alpha-1D adrenergic receptor (Rattus norvegicus). The experiment in a line: Antagonist affinity was expressed as apparent pKb at Alpha-1D adrenergic receptor on isolated rat thoracic aorta (Alpha-1D). In kind it is functional, tissue-based. Put shortly:
as §1

Sequence of 5-hydroxytryptamine receptor 2A (Rattus norvegicus) (P14842 whole entry): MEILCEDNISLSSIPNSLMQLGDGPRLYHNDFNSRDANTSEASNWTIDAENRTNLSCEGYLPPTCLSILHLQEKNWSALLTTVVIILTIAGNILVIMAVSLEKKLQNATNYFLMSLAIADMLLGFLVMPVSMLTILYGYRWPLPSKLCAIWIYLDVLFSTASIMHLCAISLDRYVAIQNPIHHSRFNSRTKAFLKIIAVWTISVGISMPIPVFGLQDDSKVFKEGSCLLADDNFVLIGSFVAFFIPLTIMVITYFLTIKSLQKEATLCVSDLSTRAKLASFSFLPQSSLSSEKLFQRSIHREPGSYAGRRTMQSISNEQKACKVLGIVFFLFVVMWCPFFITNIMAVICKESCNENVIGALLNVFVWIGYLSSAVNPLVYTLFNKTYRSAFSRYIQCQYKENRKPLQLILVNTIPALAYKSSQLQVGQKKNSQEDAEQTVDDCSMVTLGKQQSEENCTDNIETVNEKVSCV

A word on the pKb: it is the Kb on a negative log10 scale, so that one unit is a factor of ten. Usually pKi stands for −log10 of the Ki, conventionally taken in molar units. Consider `COc1cccc(OC)c1OCCNCC1C(=O)c2ccccc2OC1c1ccccc1` (stereo not drawn), for which the results for the pKb in test [1] and in test [4] were 6.98 and 6.05, respectively. Further, the figures for the pKi in [2], in test [3] and in test [5] were below 6, 6.2 and 6.84, respectively.
`COc1cccc(OC)c1OCCNCC1Oc2ccccc2CC1c1ccccc1` (stereo in doubt; 7): the pKi is 6.58 in [6], 8.49 in test [7], below 6 in test [3] and below 6 in test [8]. Also, the pKb in [9] stood at 7.46.
Turning to `COc1cccc(OC)c1OCCNCCOc1ccccc1OCc1ccccc1`, the pKi in test [6] stood at 9.27; in test [7], 9.33. In test [9], the pKb is 9.37.
